{"source": "ChEMBL document CHEMBL3997769", "about": "“Discovery and preclinical evaluation of 7-benzyl-N-(substituted)-pyrrolo[3,2-d]pyrimidin-4-amines as single agents with microtubule targeting effects along with triple-acting angiokinase inhibition as antitumor agents” (Bioorg Med Chem, 2017)", "key": {"BT-549": {"test_system": "BT-549", "assay": "Growth inhibition of human BT549 cells incubated for 48 hrs by sulforhodamine B assay", "assay_type": "functional", "settings": "BT-549, 48 h"}, "NCI-H460": {"test_system": "NCI-H460", "assay": "Growth inhibition of human NCI-H460 cells incubated for 48 hrs by sulforhodamine B assay", "assay_type": "functional", "settings": "NCI-H460, 48 h"}, "SF-268": {"test_system": "SF-268", "assay": "Growth inhibition of human SF268 cells incubated for 48 hrs by sulforhodamine B assay", "assay_type": "functional", "settings": "SF-268, 48 h"}, "SF-539": {"test_system": "SF-539", "assay": "Growth inhibition of human SF539 cells incubated for 48 hrs by sulforhodamine B assay", "assay_type": "functional", "settings": "SF-539, 48 h"}, "CAKI-1": {"test_system": "CAKI-1", "assay": "Growth inhibition of human Caki1 cells incubated for 48 hrs by sulforhodamine B assay", "assay_type": "functional", "settings": "CAKI-1, 48 h"}, "SF-295": {"test_system": "SF-295", "assay": "Growth inhibition of human SF295 cells incubated for 48 hrs by sulforhodamine B assay", "assay_type": "functional", "settings": "SF-295, 48 h"}, "NCI-H23": {"test_system": "NCI-H23", "assay": "Growth inhibition of human NCI-H23 cells incubated for 48 hrs by sulforhodamine B assay", "assay_type": "functional", "settings": "NCI-H23, 48 h"}, "NCI-H522": {"test_system": "NCI-H522", "assay": "Growth inhibition of human NCI-H522 cells incubated for 48 hrs by sulforhodamine B assay", "assay_type": "functional", "settings": "NCI-H522, 48 h"}, "SK-OV-3": {"test_system": "SK-OV-3", "assay": "Growth inhibition of human SKOV3 cells incubated for 48 hrs by sulforhodamine B assay", "assay_type": "functional", "settings": "SK-OV-3, 48 h"}, "Malme-3M": {"test_system": "Malme-3M", "assay": "Growth inhibition of human MALME-3M cells incubated for 48 hrs by sulforhodamine B assay", "assay_type": "functional"}, "A549": {"test_system": "A549", "assay": "Growth inhibition of human A549/ATCC cells incubated for 48 hrs by sulforhodamine B assay", "assay_type": "functional", "settings": "A549, 48 h"}, "A498": {"test_system": "A498", "assay": "Growth inhibition of human A498 cells incubated for 48 hrs by sulforhodamine B assay", "assay_type": "functional", "settings": "A498, 48 h"}, "COLO 205": {"test_system": "COLO 205", "assay": "Growth inhibition of human COLO205 cells incubated for 48 hrs by sulforhodamine B assay", "assay_type": "functional", "settings": "COLO 205, 48 h"}, "HeLa": {"test_system": "HeLa", "assay": "Growth inhibition of human HeLa cells measured after 96 hrs by sulforhodamine B assay", "assay_type": "functional, cell-based", "summary_of_the_method": "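Exposed 96 h to varying compound concentrations in 0.5% DMSO. Cell protein measured by sulforhodamine B; IC50 = concentration halving the increase in cell protein versus untreated cultures.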"}, "PC-3": {"test_system": "PC-3", "assay": "Growth inhibition of human PC3 cells incubated for 48 hrs by sulforhodamine B assay", "assay_type": "functional", "settings": "PC-3, 48 h"}, "4T1 [1]": {"test_system": "4T1", "assay": "Antitumor activity against luciferase/GFP-tagged mouse 4T1 cells implanted in Balb/cJ mouse assessed as reduction in lung metastasis at 50 mg/kg, ip administered three times weekly by fluorescence microscopic method", "assay_type": "functional, organism-based", "summary_of_the_method": "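Orthotopic 4T1-Luc2-GFP allograft in the mammary fat pad of female BALB/cJ mice; IP treatment in 5% Pharmasolve/5% Solutol HS in saline began one week after implantation. At study end, lungs were excised from mice euthanized under isoflurane and imaged with a GFP-filter fluorescence dissecting microscope; GFP-positive metastases per lung counted. n = 9-10.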"}, "MDA-MB-468": {"test_system": "MDA-MB-468", "assay": "Growth inhibition of human MDA-MB-468 cells incubated for 48 hrs by sulforhodamine B assay", "assay_type": "functional", "settings": "MDA-MB-468, 48 h"}, "RPMI-8226": {"test_system": "RPMI-8226", "assay": "Growth inhibition of human RPMI8226 cells incubated for 48 hrs by sulforhodamine B assay", "assay_type": "functional", "settings": "RPMI-8226, 48 h"}, "Hs-578T": {"test_system": "Hs-578T", "assay": "Growth inhibition of human Hs578T cells incubated for 48 hrs by sulforhodamine B assay", "assay_type": "functional"}, "4T1 [2]": {"test_system": "4T1", "assay": "Antitumor activity against luciferase/GFP-tagged mouse 4T1 cells implanted in Balb/CJ mouse assessed as reduction in primary tumor growth at 50 mg/kg, ip administered three times in a week", "assay_type": "functional, organism-based"}, "NCI-H322M": {"test_system": "NCI-H322M", "assay": "Growth inhibition of human NCI-H322M cells incubated for 48 hrs by sulforhodamine B assay", "assay_type": "functional"}}, "note": "Calls of active or inactive are those of the source. No cut-off for these calls is given here."}
{"compound": "COc1ccc(N(C)c2nc(C)nc3c(Cc4ccccc4)cn(C)c23)cc1.Cl", "values": [{"measurement": "GI50", "setting": "BT-549", "result": 0.0482, "unit": "µM"}, {"measurement": "GI50", "setting": "NCI-H460", "result": 0.0387, "unit": "µM"}, {"measurement": "GI50", "setting": "SF-268", "result": 0.35, "unit": "µM"}, {"measurement": "GI50", "setting": "SF-539", "result": 0.0254, "unit": "µM"}, {"measurement": "GI50", "setting": "CAKI-1", "result": 0.0566, "unit": "µM"}, {"measurement": "GI50", "setting": "SF-295", "result": 0.0304, "unit": "µM"}, {"measurement": "GI50", "setting": "NCI-H23", "result": 0.0458, "unit": "µM"}, {"measurement": "GI50", "setting": "NCI-H522", "result": 0.0239, "unit": "µM"}, {"measurement": "GI50", "setting": "SK-OV-3", "result": 0.0454, "unit": "µM"}, {"measurement": "GI50", "setting": "Malme-3M", "result": 0.0177, "unit": "µM"}, {"measurement": "GI50", "setting": "A549", "result": 0.044, "unit": "µM"}, {"measurement": "GI50", "setting": "A498", "result": 0.0202, "unit": "µM"}, {"measurement": "GI50", "setting": "COLO 205", "result": 0.0263, "unit": "µM"}, {"measurement": "IC50", "setting": "HeLa", "result": 0.014, "unit": "µM"}, {"measurement": "GI50", "setting": "PC-3", "result": 0.0496, "unit": "µM"}, {"measurement": "Activity", "setting": "4T1 [1]", "result": "Active"}, {"measurement": "GI50", "setting": "MDA-MB-468", "result": 0.0301, "unit": "µM"}, {"measurement": "GI50", "setting": "RPMI-8226", "result": 0.0369, "unit": "µM"}, {"measurement": "GI50", "setting": "Hs-578T", "result": 0.0623, "unit": "µM"}, {"measurement": "Activity", "setting": "4T1 [2]", "result": "Active"}, {"measurement": "GI50", "setting": "NCI-H322M", "result": 0.0736, "unit": "µM"}]}
